pIC50: −log10 of the molar value. The source made the active and inactive calls.
Tests used:
[1] = target: T1, Voltage-dependent N-type calcium channel subunit alpha-1B (Homo sapiens, UniProt Q00975); experiment: Inhibition of Cav2.2 (unknown origin) expressed in HEK293 cells assessed as decrease in KCl depolarization-induced Ca2+ influx measured for 5 mins by fluorescence based FDSS assay; assay type: cell-based
Target sequence in this assay (Q00975 whole entry): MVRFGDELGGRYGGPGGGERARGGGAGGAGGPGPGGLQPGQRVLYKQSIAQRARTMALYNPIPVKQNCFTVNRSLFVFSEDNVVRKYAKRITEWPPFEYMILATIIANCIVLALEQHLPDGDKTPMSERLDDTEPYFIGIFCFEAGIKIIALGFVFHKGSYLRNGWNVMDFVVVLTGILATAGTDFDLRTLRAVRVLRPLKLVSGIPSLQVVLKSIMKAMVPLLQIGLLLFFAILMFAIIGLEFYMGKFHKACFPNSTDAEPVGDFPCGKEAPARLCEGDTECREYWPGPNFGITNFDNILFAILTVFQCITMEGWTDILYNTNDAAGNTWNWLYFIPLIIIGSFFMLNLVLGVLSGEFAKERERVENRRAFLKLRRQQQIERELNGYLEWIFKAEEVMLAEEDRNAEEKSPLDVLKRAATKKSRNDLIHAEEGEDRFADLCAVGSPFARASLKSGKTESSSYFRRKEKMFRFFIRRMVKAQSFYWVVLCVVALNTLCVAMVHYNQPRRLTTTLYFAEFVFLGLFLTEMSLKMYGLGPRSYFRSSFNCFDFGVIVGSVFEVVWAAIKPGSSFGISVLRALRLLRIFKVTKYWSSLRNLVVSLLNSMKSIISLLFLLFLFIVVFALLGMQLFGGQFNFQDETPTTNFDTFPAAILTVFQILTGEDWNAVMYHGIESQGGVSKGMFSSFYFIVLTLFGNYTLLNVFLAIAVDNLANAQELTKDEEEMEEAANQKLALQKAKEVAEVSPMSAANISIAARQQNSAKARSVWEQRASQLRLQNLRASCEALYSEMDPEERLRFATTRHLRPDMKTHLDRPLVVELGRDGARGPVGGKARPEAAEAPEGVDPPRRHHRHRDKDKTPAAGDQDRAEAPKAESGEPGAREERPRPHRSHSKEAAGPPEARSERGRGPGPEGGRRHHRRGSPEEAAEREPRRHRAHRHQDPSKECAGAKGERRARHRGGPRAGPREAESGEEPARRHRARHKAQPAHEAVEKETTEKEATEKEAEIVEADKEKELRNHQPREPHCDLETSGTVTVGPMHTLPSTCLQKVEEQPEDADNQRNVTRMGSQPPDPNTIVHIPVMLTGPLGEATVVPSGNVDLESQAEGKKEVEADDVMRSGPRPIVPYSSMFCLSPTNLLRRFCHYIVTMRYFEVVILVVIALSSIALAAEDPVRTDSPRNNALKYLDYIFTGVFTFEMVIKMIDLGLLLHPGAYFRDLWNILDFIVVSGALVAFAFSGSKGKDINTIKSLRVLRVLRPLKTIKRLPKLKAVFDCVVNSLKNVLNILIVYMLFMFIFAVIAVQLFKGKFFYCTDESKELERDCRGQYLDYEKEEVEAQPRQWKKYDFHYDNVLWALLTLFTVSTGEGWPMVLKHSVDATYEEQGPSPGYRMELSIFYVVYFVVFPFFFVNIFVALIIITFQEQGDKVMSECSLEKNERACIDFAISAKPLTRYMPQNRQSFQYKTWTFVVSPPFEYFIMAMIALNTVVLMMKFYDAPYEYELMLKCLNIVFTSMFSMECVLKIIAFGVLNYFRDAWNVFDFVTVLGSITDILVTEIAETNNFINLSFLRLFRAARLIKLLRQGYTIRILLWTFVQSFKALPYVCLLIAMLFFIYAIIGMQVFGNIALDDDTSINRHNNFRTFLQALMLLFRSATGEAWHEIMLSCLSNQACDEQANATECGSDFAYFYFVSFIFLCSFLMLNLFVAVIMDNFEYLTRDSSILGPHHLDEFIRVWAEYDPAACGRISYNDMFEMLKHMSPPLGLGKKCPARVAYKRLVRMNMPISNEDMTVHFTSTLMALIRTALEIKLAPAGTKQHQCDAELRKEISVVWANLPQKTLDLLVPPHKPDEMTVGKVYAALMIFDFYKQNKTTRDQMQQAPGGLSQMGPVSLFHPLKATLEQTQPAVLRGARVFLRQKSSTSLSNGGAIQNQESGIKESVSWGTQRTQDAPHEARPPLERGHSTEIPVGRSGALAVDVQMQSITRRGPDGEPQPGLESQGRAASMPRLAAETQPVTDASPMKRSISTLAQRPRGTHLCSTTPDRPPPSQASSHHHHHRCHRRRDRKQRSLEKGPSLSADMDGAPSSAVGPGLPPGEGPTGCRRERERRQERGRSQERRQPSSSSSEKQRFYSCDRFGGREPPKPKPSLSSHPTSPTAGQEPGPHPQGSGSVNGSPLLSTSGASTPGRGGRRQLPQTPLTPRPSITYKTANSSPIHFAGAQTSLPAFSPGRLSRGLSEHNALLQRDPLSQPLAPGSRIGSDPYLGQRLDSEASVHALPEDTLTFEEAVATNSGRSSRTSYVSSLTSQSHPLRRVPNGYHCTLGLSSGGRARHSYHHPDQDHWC

[2] = target: T1, Voltage-dependent N-type calcium channel subunit alpha-1B; experiment: Inhibition of high frequency stimulation-induced Cav2.2 (unknown origin) expressed in HEK293 cells at -80 mV holding membrane potential by automated patch clamp assay; assay type: cell-based
Target sequence in this assay (Q00975 whole entry): as above

[3] = target: T1, Voltage-dependent N-type calcium channel subunit alpha-1B; experiment: Inhibition of low frequency stimulation-induced Cav2.2 (unknown origin) expressed in HEK293 cells at -80 mV holding membrane potential by automated patch clamp assay; assay type: cell-based
Target sequence in this assay (Q00975 whole entry): as above

[4] = Metabolic stability of human liver microsomes assessed as parent compound remaining after 10 mins; assay type: ADME, microsome; details: read-out: Stability
[5] = Metabolic stability of rat liver microsomes assessed as parent compound remaining after 10 mins; assay type: ADME, microsome; details: read-out: Stability
[6] = target: Voltage-gated inwardly rectifying potassium channel KCNH2 (Homo sapiens, UniProt Q12809); experiment: Inhibition of human ERG
Voltage-gated inwardly rectifying potassium channel KCNH2, sequence (Q12809 whole entry): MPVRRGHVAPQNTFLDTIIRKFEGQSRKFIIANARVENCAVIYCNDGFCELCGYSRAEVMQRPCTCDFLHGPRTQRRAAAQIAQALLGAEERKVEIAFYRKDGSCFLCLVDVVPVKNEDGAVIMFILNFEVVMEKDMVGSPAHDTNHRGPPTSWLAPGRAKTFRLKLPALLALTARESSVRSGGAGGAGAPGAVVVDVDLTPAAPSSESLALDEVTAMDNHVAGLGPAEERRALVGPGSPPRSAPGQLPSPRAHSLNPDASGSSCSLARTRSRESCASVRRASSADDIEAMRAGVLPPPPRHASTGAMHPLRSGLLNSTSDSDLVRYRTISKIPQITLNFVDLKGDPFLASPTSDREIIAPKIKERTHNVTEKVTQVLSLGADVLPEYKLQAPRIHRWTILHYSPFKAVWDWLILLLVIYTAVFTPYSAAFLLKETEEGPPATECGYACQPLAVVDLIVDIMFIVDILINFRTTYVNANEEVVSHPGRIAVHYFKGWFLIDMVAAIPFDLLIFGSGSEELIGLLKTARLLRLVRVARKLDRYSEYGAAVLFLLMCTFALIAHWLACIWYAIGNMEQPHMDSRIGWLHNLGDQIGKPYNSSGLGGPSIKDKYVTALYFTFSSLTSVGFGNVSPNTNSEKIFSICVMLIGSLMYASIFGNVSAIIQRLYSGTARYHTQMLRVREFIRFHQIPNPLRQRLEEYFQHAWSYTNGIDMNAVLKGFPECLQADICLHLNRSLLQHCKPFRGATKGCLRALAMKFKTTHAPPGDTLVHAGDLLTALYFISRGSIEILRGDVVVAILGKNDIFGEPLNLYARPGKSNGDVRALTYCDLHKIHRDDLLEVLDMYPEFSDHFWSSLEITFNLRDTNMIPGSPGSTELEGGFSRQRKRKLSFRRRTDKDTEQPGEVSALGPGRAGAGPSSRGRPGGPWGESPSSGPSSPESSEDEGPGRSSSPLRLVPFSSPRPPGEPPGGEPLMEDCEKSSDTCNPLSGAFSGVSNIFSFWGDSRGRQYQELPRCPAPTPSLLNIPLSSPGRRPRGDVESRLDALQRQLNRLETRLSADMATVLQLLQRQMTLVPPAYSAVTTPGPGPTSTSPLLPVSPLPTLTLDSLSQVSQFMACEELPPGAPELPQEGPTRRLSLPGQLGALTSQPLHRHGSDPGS

L-type calcium channel = L-type calcium channel (Homo sapiens, UniProt O60840+Q01668+Q13698+Q13936); experiment: Inhibition of L-type calcium channel (unknown origin) at 1 uM relative to control; assay type: protein assay
[7] = AUClast in rat at 10 mg/kg, po; assay type: ADME, organism-based; design: dose 10 mg/kg, time 0 - last, route oral; details: in vivo
Outline: (§1)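 Rat PK: oral and intravenous dosing of the same compound in 20% hydroxypropyl-β-cyclodextrin, at 10.0/2.0 or 6.0/1.2 mg/kg po/iv.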

[8] = Clearance in rat at 10 mg/kg, po or 2 mg/kg, iv; assay type: ADME, organism-based; details: in vivo; outline: as §1
[9] = Half life in rat at 2 mg/kg, iv; assay type: ADME, organism-based; details: in vivo; outline: as §1
[10] = Cmax in rat at 10 mg/kg, po; assay type: ADME, organism-based; design: dose 10 mg/kg, route oral; details: in vivo; outline: as §1
[11] = Volume of distribution at steady state in rat at 10 mg/kg, po or 2 mg/kg, iv; assay type: ADME, organism-based; details: in vivo, read-out: Vdss; outline: as §1
[12] = Oral bioavailability in rat at 10 mg/kg; assay type: ADME, organism-based; details: in vivo; outline: as §1
Rattus norvegicus [13] = experiment: Antiinflammatory activity in rat model of complete Freund's adjuvant-induced inflammatory pain assessed as reduction in thermal hyperalgesia by measuring radiant heat latency at 30 mg/kg, po measured after 30 mins post dose; assay type: functional, organism-based
Outline: (§2)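 CFA rats were confirmed thermally hypersensitive by radiant heat latency (75% cut-off) on test day. They were then dosed p.o. at 2.5 mL/kg with 30 mg/kg in 10% NMP/20% Solutol, or vehicle alone. Paw withdrawal latency to radiant heat was read at 30, 60, 120, 180 and 300 min post-dose. One-way ANOVA with Dunnett's post test.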

Rattus norvegicus [14] = experiment: Antiinflammatory activity in rat model of complete Freund's adjuvant-induced inflammatory pain assessed as reduction in thermal hyperalgesia by measuring radiant heat latency at 30 mg/kg, po measured after 180 mins post dose; assay type: functional, organism-based; outline: as §2
Rattus norvegicus [15] = experiment: Antinociceptive activity in Sprague-Dawley rat model of CCI-induced neuropathic pain assessed as reduction in acetone-induced nocifensive response at 30 mg/kg, po measured after 3 hrs relative to control; assay type: functional
Outline: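 CCI rats were given 30 mg/kg p.o. in 10% Solutol/20% HP-β-CD, or vehicle. Cold allodynia was scored as brisk hindpaw withdrawal to acetone applied to the affected paw, over five applications, before dosing and hourly for 3 h. Percent inhibition is relative to the time-zero responses. Two-way repeated-measures ANOVA with Bonferroni test.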

[16] = Plasma concentration in rat model of complete Freund's adjuvant-induced inflammatory painat 30 mg/kg, po after 2 hrs; assay type: ADME, organism-based
Outline: (§3)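 In separate studies, drug levels in plasma, brain and spinal cord were measured in rats after a 30 mg/kg p.o. dose, sampled at 1 h or 2 h.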

[17] = Drug uptake in brain of rat model of complete Freund's adjuvant-induced inflammatory pain at 30 mg/kg, po after 2 hrs; assay type: ADME, organism-based; details: read-out: Drug uptake; outline: as §3
[18] = target: T1, Voltage-dependent N-type calcium channel subunit alpha-1B; experiment: Inhibition of high frequency stimulation-induced Cav2.2 (unknown origin) expressed in HEK293 cells at 5 uM at -80 mV holding membrane potential by automated patch clamp assay relative to control; assay type: cell-based
Outline: (§4)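 Automated whole-cell patch clamp (QPatch-HT) on HEK293 cells stably expressing Cav2.2. Each trial was the 4th train at each drug concentration. 60 μM CdCl2 set the 0% level, and vehicle-treated cells were used to correct for rundown.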
Target sequence in this assay (Q00975 whole entry, looked up): as the sequence (Q00975 whole entry) above

[19] = target: T1, Voltage-dependent N-type calcium channel subunit alpha-1B; experiment: Inhibition of low frequency stimulation-induced Cav2.2 (unknown origin) expressed in HEK293 cells at 5 uM at -80 mV holding membrane potential by automated patch clamp assay relative to control; assay type: cell-based; outline: as §4
Target sequence in this assay (Q00975 whole entry, looked up): as the sequence (Q00975 whole entry) above

[20] = AUClast in rat at 6 mg/kg, po; assay type: ADME, organism-based; design: dose 6 mg/kg, route oral, time 0 - last; details: in vivo; outline: as §1
[21] = Clearance in rat at 6 mg/kg, po or 1.2 mg/kg, iv; assay type: ADME, organism-based; details: in vivo; outline: as §1
[22] = Half life in rat at 1.2 mg/kg, iv; assay type: ADME, organism-based; details: in vivo; outline: as §1
[23] = Cmax in rat at 6 mg/kg, po; assay type: ADME, organism-based; design: dose 6 mg/kg, route oral; details: in vivo; outline: as §1
[24] = Volume of distribution at steady state in rat at 6 mg/kg, po or 1.2 mg/kg, iv; assay type: ADME, organism-based; details: in vivo, read-out: Vdss; outline: as §1
[25] = Oral bioavailability in rat at 6 mg/kg; assay type: ADME, organism-based; details: in vivo; outline: as §1
[26] = Plasma concentration in rat model of complete Freund's adjuvant-induced inflammatory pain at 30 mg/kg, po after 1 hr; assay type: ADME, organism-based; outline: as §3
[27] = Drug uptake in brain of rat model of complete Freund's adjuvant-induced inflammatory pain at 30 mg/kg, po after 1 hr; assay type: ADME, organism-based; details: read-out: Drug uptake; outline: as §3
[28] = Drug uptake in spinal cord of rat model of complete Freund's adjuvant-induced inflammatory pain at 30 mg/kg, po after 1 hr; assay type: ADME, organism-based; details: read-out: Drug uptake; outline: as §3

Structure (SMILES) | pIC50 [1] | pIC50 [2] | pIC50 [3] | remaining at 10 min [4] [%] | remaining at 10 min [5] [%] | other results
CCOc1ccc(-c2cc(C3CC(C)(C)OC(C)(C)C3)nn2-c2ccccc2OC)cn1 | 8.30 | 7.36 | 6.70 | – | – | –
COc1ccccc1-n1nc(C2C[C@H](C)O[C@@H](C)C2)cc1-c1ccc(Cl)cc1 (relative stereo) | 8.70 | – | – | 40 | 14 | –
COc1ccccc1-n1nc([C@H]2C[C@@H](C)O[C@@H](C)C2)cc1-c1ccc(Cl)cc1 | 8.52 | 7.92 | 7.04 | 64 | 18 | –
COc1ccccc1-n1nc(C2CC(C)(C)OC(C)(C)C2)cc1-c1ccc(C#N)cc1 | 9.00 | 7.07 | 6.89 | – | – | –
COc1ccccc1-n1nc(C2CC(C)(C)OC(C)(C)C2)cc1-c1ccc(Cl)cc1 | 9.00 | 7.80 | 7.62 | 97 | 96 | pIC50 [6]: 4.70; inhibition at 1 µM (L-type calcium channel): 0%; AUC(0-t) [7]: 1500 ng·h/mL; clearance [8]: 37 mL/min/kg; half-life [9]: 924 min; Cmax [10]: 127 ng/mL; Vd [11]: 33.3 L/kg; bioavailability [12]: 36%; Activity (Rattus norvegicus [13]): Active; Activity (Rattus norvegicus [14]): inactive; inhibition in vivo at 30 mg/kg (Rattus norvegicus [15]): 51%; concentration at 2 h [16]: 700 nM; concentration at 2 h [17]: 1200 nM
CCN(CC)c1ccccc1-n1nc(C2CC(C)(C)OC(C)(C)C2)cc1-c1ccc(Cl)cc1 | 9.00 | 7.00 | 6.23 | – | – | –
COCCCc1cc(-c2ccc(Cl)cc2)n(-c2ccccc2OC)n1 | – | – | – | 58 | 4 | inhibition [18]: 50%; inhibition [19]: 50%
COc1ccccc1-n1nc(C2CCOC(C)(C)C2)cc1-c1ccc(Cl)cc1 (stereo not given) | 8.70 | 7.26 | 6.82 | 98 | 21 | –
CCOc1ccc(-c2cc(C3CC(C)(C)OC(C)(C)C3)nn2-c2ccccc2OC)cc1 | 8.70 | 7.54 | 7.21 | – | – | –
COc1ccccc1-n1nc(C2CC(C)(C)OC(C)(C)C2)cc1-c1csc(Cl)c1 | 8.22 | 7.55 | 7.21 | – | – | pIC50 [6]: 4.59; inhibition at 1 µM (L-type calcium channel): 12%; AUC(0-t) [20]: 2660 ng·h/mL; clearance [21]: 15.9 mL/min/kg; half-life [22]: 612 min; Cmax [23]: 369 ng/mL; Vd [24]: 10.2 L/kg; bioavailability [25]: 49%; Activity (Rattus norvegicus [13]): Active; Activity (Rattus norvegicus [14]): inactive; concentration at 1 h [26]: 1100 nM; concentration at 1 h [27]: 2200 nM; concentration at 1 h [28]: 1900 nM
COc1ccccc1-n1nc(C2CC(C)(C)OC(C)(C)C2)cc1-c1ccnc(Cl)c1 | – | 6.60 | 6.13 | – | – | –
COc1ccccc1-n1nc([C@@H]2CCO[C@H](C(C)C)C2)cc1-c1ccc(Cl)cc1 (relative stereo) | 8.15 | – | – | 66 | 21 | –
COc1ccccc1-n1nc(C2CCOCC2)cc1-c1ccc(Cl)cc1 | 7.52 | – | – | 75 | 8 | –
COc1ccccc1-n1nc([C@@H]2CCO[C@@H](C(C)C)C2)cc1-c1ccc(Cl)cc1 (relative stereo) | 7.70 | – | – | 26 | 14 | –
CC1(C)CC(c2cc(-c3ccc(Cl)cc3)n(-c3ccncc3)n2)CC(C)(C)O1 | 8.15 | – | – | – | – | –
CC1(C)CC(c2cc(-c3ccc(Cl)cc3)n(-c3ccccn3)n2)CC(C)(C)O1 | 7.92 | – | – | – | – | –
COc1ccccc1-n1nc(C2=CC(C)(C)OC(C)(C)C2)cc1-c1ccc(Cl)cc1 | 8.52 | – | – | 96 | 37 | –
COc1ccccc1-n1nc(C2CC(C)(C)OC(C)(C)C2)cc1-c1ccc(C)nc1 | 8.22 | – | – | – | – | –
